# Results taken from PubChem BioAssay.
# Calls of active or inactive are those of the source. Cut-off read from the data, not from the text of the source, unless noted: active = inhibition above about 30%; inactive = the rest.
# Key:
# [1] = reducers of endogenous Her2 protein level, primary screen, SKBR3 breast tumor cells, AlphaScreen, ATP viability (AID 461;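 active = Her2 level under about 52% in both replicate screens, with viability over 70% of control, limit read from the data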;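 for Her2 level: lower value means less Her2 protein in the cells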;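 for viability: percent of carrier control wells set as 100% viability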); conditions: 18-24 h, measured here: SKBR3 viability, ATP luminescence, at 10 µM
# [2] = molecular target: Receptor tyrosine-protein kinase erbB-2 (Homo sapiens) (UniProt P04626); test: as above; conditions: 18-24 h, at 10 µM, stronger effect = lower value
# Receptor tyrosine-protein kinase erbB-2 (Homo sapiens), sequence (P04626 whole entry, looked up): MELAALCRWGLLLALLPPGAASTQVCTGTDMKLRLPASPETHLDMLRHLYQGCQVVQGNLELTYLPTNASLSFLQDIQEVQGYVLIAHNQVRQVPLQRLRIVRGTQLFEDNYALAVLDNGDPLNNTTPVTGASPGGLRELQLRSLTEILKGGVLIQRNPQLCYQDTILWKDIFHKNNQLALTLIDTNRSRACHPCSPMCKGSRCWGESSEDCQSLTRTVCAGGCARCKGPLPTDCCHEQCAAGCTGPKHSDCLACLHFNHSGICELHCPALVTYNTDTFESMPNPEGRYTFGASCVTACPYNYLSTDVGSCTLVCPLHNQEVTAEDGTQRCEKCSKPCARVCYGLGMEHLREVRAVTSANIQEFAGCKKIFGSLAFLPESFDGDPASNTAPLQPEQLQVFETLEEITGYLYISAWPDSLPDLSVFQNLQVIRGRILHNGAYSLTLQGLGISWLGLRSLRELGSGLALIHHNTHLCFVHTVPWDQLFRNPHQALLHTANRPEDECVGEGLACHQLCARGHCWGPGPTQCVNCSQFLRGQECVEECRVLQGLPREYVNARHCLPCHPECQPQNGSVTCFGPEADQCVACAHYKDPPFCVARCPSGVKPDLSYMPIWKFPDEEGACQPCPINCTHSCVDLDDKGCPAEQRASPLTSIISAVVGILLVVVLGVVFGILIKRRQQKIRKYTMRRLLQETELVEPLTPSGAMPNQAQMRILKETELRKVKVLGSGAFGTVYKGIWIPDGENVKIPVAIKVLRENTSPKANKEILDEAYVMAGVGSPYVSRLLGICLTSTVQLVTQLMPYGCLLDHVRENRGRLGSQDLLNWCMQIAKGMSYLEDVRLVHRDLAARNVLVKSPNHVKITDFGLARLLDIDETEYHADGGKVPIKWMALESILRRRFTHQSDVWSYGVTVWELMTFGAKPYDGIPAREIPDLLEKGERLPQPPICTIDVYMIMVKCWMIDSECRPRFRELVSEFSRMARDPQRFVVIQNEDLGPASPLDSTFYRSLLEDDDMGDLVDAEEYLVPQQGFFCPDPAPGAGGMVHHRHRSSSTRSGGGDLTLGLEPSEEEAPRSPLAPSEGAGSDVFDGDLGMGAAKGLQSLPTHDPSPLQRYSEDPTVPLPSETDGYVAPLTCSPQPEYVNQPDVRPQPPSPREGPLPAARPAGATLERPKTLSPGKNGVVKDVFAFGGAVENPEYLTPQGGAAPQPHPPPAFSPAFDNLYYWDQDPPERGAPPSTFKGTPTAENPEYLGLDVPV
# [3] = SK-BR-3 cell growth inhibitors, pilot screen, 24 h, human (AID 572;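 active = viability at or below 10% of carrier control in both of two separate runs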;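 note: compound exposure lasted between 18 and 24 h rather than exactly 24 h; 100% = carrier-treated control wells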); conditions: SK-BR-3 viability, CellTiter-Glo luminescence, at 10 µM, stronger effect = lower value
# [4] = HUVEC growth inhibition – cell-based, human, primary screen (AID 575;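 active = viability at or below 30% in both replicate assays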;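 note: 100% = median of untreated cell wells with 0.1% DMSO on each plate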); conditions: HUVEC proliferation, CellTiter-Glo luminescence, 72 h; at 10 µM; stronger effect = lower value
# Summary of the method: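 material = primary HUVEC, no more than 12 passages | input = 1250 cells per well | controls = vehicle and MePR control wells | measured by = CTG luminescence | times = 72 h compound incubation | format = collagen-coated 384-well format | read-out = % viability vs DMSO wells | doses = single 10 µM dose, 0.1% DMSO, from 5x medium stock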
# [5] = growth inhibitors of H69AR lung tumor, primary screen, human, duplicate replicates (AID 580;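 active = viability at or under a set limit in both replicates, limit being median viability minus 3 SD, cut at about 48% in these data, passing the limit was not always enough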;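 note: 100% = mean luminescence of untreated wells and 0% = no signal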); conditions: H69AR lung tumor cells viability, ATP luminescence, 72 h; at 10 µM; stronger effect = lower value
# [6] = reversal of MRP1-mediated doxorubicin resistance, pilot screen, H69AR cells, doxorubicin co-treatment (AID 601;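 active = viability loss from added drug above about 55%, and viability with drug at most 40%, in both replicates, limit read from the data, passing the limit was not always enough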); conditions: CellTiter-Glo, 72 h, at 10 µM; for differential viability (reversal): stronger effect = higher value
# [7] = 384-well plate pilot, post-Golgi transport modulator project, inhibition of yeast transport mutant growth (AID 636; in the data active = inhibition above about 31%); conditions: absorbance 615 nm, about 18 h, stronger effect = higher value
# [8] = growth suppression of yeast trafficking mutant, preliminary HTS, modulators of trafficking downstream of Golgi apparatus project, 1536-format plate, OD 615 nm (AID 637); conditions: yeast transport mutant growth, absorbance 615 nm, 18 h; stronger effect = higher value
# [9] = H69AR cells + 2 uM doxorubicin, measured here: viability with 2 uM doxorubicin, stronger effect = lower value
# [10] = H69AR cells, compound alone cytotoxicity
SMILES,viability [1] [%],Her2 level [2],viability [3],viability [4],viability [5],differential viability (reversal) ([6]; H69AR cells + 2 uM doxorubicin),"viability [6, 9] [%]","viability [6, 10] [%]",inhibition [7],inhibition [8]
COc1ccccc1N1CCN(C(=O)C2CCCO2)CC1 (stereo not given),98.5,92.5% (inactive),98.5% (inactive),90% (inactive),97.5% (inactive),-0.265% (inactive),97.8,97.5,-1.69% (inactive),1.8% (inactive)
O=C(Nc1ccccn1)NC(C(F)(F)F)C(F)(F)F,98.5,102% (inactive),98.5% (inactive),100% (inactive),92.9% (inactive),2.58% (inactive),90.3,92.9,-1.07% (inactive),1.15% (inactive)
CCOC(=O)c1c(NC(=O)c2cccs2)sc(C)c1C,77,83.5% (inactive),77% (inactive),67.8% (inactive),86.2% (inactive),2.64% (inactive),83.6,86.2,-5.33% (inactive),-0.16% (inactive)
CCOc1ccc(-c2nnc(N)s2)cc1,95,90.5% (inactive),95% (inactive),96.3% (inactive),118% (inactive),25.6% (inactive),92.3,118,0.67% (inactive),-1.29% (inactive)
CC1=CCC2C(=O)N(c3nc(C)cc(C)n3)C(=O)C2C1 (stereo not given),110,80% (inactive),110% (inactive),101% (inactive),91.1% (inactive),-3.95% (inactive),95,91.1,-6.71% (inactive),0.48% (inactive)
Cc1ccccc1CS(=O)(=O)CCC(=O)N1CCN(c2ccc(N3CCOCC3)nn2)CC1,91.5,81% (inactive),91.5% (inactive),97.1% (inactive),103% (inactive),10.7% (inactive),92.7,103,-2.24% (inactive),-0.73% (inactive)
CC(C)=CCCC(C)N(C=O)C(C)CCC=C(C)C (stereo not given),84.5,94% (inactive),84.5% (inactive),76.3% (inactive),87.8% (inactive),7.05% (inactive),80.7,87.8,-0.68% (inactive),-2.7% (inactive)
Cc1ccc(C(=O)CC2(O)C(=O)N(CN3CCOCC3)c3ccccc32)cc1 (stereo not given),100,90.5% (inactive),100% (inactive),85.9% (inactive),94.6% (inactive),-5.11% (inactive),99.7,94.6,-3.55% (inactive),-4.83% (inactive)
O=C1C2CCCN2C(c2ccc(Cl)cc2)N1c1nccs1 (stereo not given),99,77% (inactive),99% (inactive),86.5% (inactive),97.4% (inactive),7.26% (inactive),90.2,97.4,-2.24% (inactive),-1.94% (inactive)
O=C(Nc1ccc(S(=O)(=O)NC2CCCC2)cc1)c1cnccn1,92,82.5% (inactive),92% (inactive),104% (inactive),93.7% (inactive),2.56% (inactive),91.2,93.7,-2.5% (inactive),-4% (inactive)
COc1ccc(-c2noc(COc3ccc4ccccc4c3Br)n2)cc1OC,129,104% (inactive),129% (inactive),112% (inactive),80.8% (inactive),5.36% (inactive),75.5,80.8,-4.21% (inactive),-3.23% (inactive)
CCOC(=O)Cn1c(N2CCOCC2)nc2c1c(=O)[nH]c(=O)n2C,106,85.5% (inactive),106% (inactive),89.7% (inactive),88.1% (inactive),-0.31% (inactive),88.4,88.1,-3.95% (inactive),-6.83% (inactive)
CCOCCCn1c(=S)[nH]c2cc3c(cc2c1=O)OCO3,99,102% (inactive),99% (inactive),96.3% (inactive),97.6% (inactive),4.13% (inactive),93.4,97.6,-3.38% (inactive),-2.79% (inactive)
Cc1ccc2[nH]c(=O)c(CN(CCCN3CCOCC3)C(=O)Nc3cccc(Cl)c3)cc2c1,75.5,75% (inactive),75.5% (inactive),47% (inactive),55.4% (inactive),5.47% (inactive),49.9,55.4,-3.33% (inactive),2.13% (inactive)
CCN(CC(=O)Nc1ccc(S(N)(=O)=O)cc1)S(=O)(=O)c1cc(C)ccc1OC,76.5,105% (inactive),76.5% (inactive),109% (inactive),114% (inactive),14.4% (inactive),99.2,114,-3.55% (inactive),-1.67% (inactive)
CCCOc1ccccc1NC(=O)c1c(-c2ccccc2)noc1C,84.5,92% (inactive),84.5% (inactive),79.7% (inactive),89% (inactive),7.04% (inactive),82,89,1.67% (inactive),5% (inactive)
COC(=O)c1cccc(S(=O)(=O)N2CCN(c3nc4ccccc4s3)CC2)c1,83,92.5% (inactive),83% (inactive),87.8% (inactive),81% (inactive),8.71% (inactive),72.3,81,0.67% (inactive),-2.42% (inactive)
CCN(CCNC(=O)C1CCN(S(C)(=O)=O)CC1)c1ccccc1,91,104% (inactive),91% (inactive),93.3% (inactive),88.2% (inactive),5.42% (inactive),82.8,88.2,-1.67% (inactive),-1% (inactive)
COc1ccc(-c2noc(-c3cc(Cl)ccc3Cl)n2)cc1OC,122,78% (inactive),122% (inactive),94.9% (inactive),107% (inactive),18.4% (inactive),88.1,107,-2.67% (inactive),-4.52% (inactive)
CCc1nc(N)c(C#N)c(-c2ccncc2)c1C,102,95% (inactive),102% (inactive),89.2% (inactive),102% (inactive),21.1% (inactive),80.6,102,-4.27% (inactive),-0.82% (inactive)
CC1Cc2cc(/C(O)=C3/C(=O)C(=O)N(CCN4CCOCC4)C3c3cccc(O)c3)ccc2O1 (stereo not given),98.5,120% (inactive),98.5% (inactive),98.9% (inactive),106% (inactive),2.56% (inactive),104,106,3.2% (inactive),-5.32% (inactive)
C=CCc1cccc2cc(C(=O)NCc3cccnc3)c(=O)oc12,97.5,112% (inactive),97.5% (inactive),95% (inactive),95% (inactive),4.88% (inactive),90.1,95,-0.52% (inactive),-9.33% (inactive)
CC(C)(C)Cc1nc(-c2ccccn2)no1,95.5,114% (inactive),95.5% (inactive),88.4% (inactive),100% (inactive),7.35% (inactive),92.9,100,-1.82% (inactive),-3.67% (inactive)
COc1ccc(NC(=O)CCc2nc(-c3ccccc3F)no2)cc1,115,99% (inactive),115% (inactive),91.9% (inactive),93.6% (inactive),4.53% (inactive),89.1,93.6,-0.26% (inactive),-0.66% (inactive)
CCOC(=O)CSc1nc2ccccc2c(=O)n1CCN1CCOCC1,92.5,87.5% (inactive),92.5% (inactive),87.6% (inactive),95.4% (inactive),11% (inactive),84.4,95.4,0% (inactive),-6.19% (inactive)
Cc1ccccc1-c1noc(N)c1C#N,110,70.5% (inactive),110% (inactive),92.3% (inactive),90% (inactive),1.42% (inactive),88.6,90,-5.68% (inactive),4% (inactive)
COc1ccc(S(=O)(=O)N2CCCC(C(=O)N3CCCCCC3)C2)cc1 (stereo not given),102,80% (inactive),102% (inactive),100% (inactive),88.2% (inactive),-3.65% (inactive),91.9,88.2,-5% (inactive),2% (inactive)
C=CCOC(=O)C(C#N)c1nc2ccccc2nc1N1CCN(Cc2ccccc2)CC1 (stereo not given),94,79% (inactive),94% (inactive),77.7% (inactive),84.1% (inactive),-9.45% (inactive),93.6,84.1,-4.53% (inactive),2.3% (inactive)
